Source: ChEMBL document CHEMBL2429791, “Preparation of asymmetric urea derivatives that target prostate-specific membrane antigen for SPECT imaging” (J Med Chem, 2013)

Key:
[1] = Ratio of drug level in human PC3 cells xenografted in C.B.-17/Icr +/+ Jcl mouse to blood of C.B.-17/Icr +/+ Jcl mouse xenografted with human LNCAP and PC3 cells at 25.9 MBq, iv after 3 hrs; format: ADME, organism-based; settings: PC3 tumour xenograft relative to blood
Method in brief: (§1)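 Mice (22–24 g) carried PC-3 (right shoulder) and LNCaP (left shoulder) tumors, raised by injecting 1–5 × 10⁶ cells in 1:1 PBS/Matrigel and used at about 5–10 mm diameter. [¹²⁵I]-tracer was given via the tail vein, n=4 per time point, and mice were decapitated at 2 min, 30 min, 1, 3 or 6 h. Tissues were weighed and γ-counted as %ID/g. Tumor/blood and tumor/muscle ratios were taken from %ID/g, mean ± SD.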

Heart = assay: Biodistribution in heart of C.B.-17/Icr +/+ Jcl mouse xenografted with human LNCAP and PC3 cells at 25.9 MBq, iv after 30 mins; format: ADME, organism-based; settings: in vivo, 0.5 h
Method in brief: (§2)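 ¹²⁵I-labelled tracer given iv by tail vein to mice (22–24 g) bearing LNCaP (left shoulder) and PC-3 (right shoulder) xenografts of about 5–10 mm, grown from 1–5 × 10⁶ cells in 1:1 Matrigel. n=4 per time point; decapitated at 2 min, 30 min, 1, 3, 6 h. Tissues weighed and counted; uptake as %ID/g, mean ± SD.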

Muscle tissue [2] = assay: Biodistribution in muscle of C.B.-17/Icr +/+ Jcl mouse xenografted with human LNCAP and PC3 cells at 25.9 MBq, iv after 3 hrs; format: ADME, organism-based; settings: in vivo
Method in brief: (§3)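 Radioiodinated (¹²⁵I) tracer given by tail-vein injection to mice bearing LNCaP (left shoulder) and PC-3 (right shoulder) xenografts, 22–24 g, grown to about 5–10 mm. Groups of n=4 were decapitated at 2 min, 30 min, 1 h, 3 h or 6 h. Tissues were weighed and counted, and uptake was expressed as %ID/g (mean ± SD).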

Spleen [3] = assay: Biodistribution in spleen of C.B.-17/Icr +/+ Jcl mouse xenografted with human LNCAP and PC3 cells at 25.9 MBq, iv after 30 mins; format: ADME, organism-based; settings: in vivo, 0.5 h; method in brief: as §3
Kidney [4] = assay: Biodistribution in kidney of C.B.-17/Icr +/+ Jcl mouse xenografted with human LNCAP and PC3 cells at 25.9 MBq, iv after 30 mins in presence of 2-PMPA; format: ADME, organism-based; settings: in vivo, 0.5 h
Method in brief: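 Blocking study: ¹²⁵I-labelled tracer coinjected iv by tail vein with 2-PMPA (50 mg/kg) in LNCaP/PC-3 xenograft-bearing mice (22–24 g). Mice decapitated 30 min after injection; tissues weighed and counted; uptake as %ID/g.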

[5] = Ratio of drug level in human PC3 cells xenografted in C.B.-17/Icr +/+ Jcl mouse to blood of C.B.-17/Icr +/+ Jcl mouse xenografted with human LNCAP and PC3 cells at 25.9 MBq, iv after 1 hr; format: ADME, organism-based; settings: PC3 tumour xenograft relative to blood; method in brief: as §1
Blood = assay: Biodistribution in blood of C.B.-17/Icr +/+ Jcl mouse xenografted with human LNCAP and PC3 cells at 25.9 MBq, iv after 6 hrs; format: ADME, organism-based; settings: in vivo; method in brief: as §2
Muscle tissue [6] = assay: Biodistribution in muscle of C.B.-17/Icr +/+ Jcl mouse xenografted with human LNCAP and PC3 cells at 25.9 MBq, iv after 30 mins; format: ADME, organism-based; settings: in vivo, 0.5 h; method in brief: as §3
Nucleic Acid [7] = assay: Ratio of drug level in human PC3 cells xenografted in C.B.-17/Icr +/+ Jcl mouse to muscle of C.B.-17/Icr +/+ Jcl mouse xenografted with human LNCAP and PC3 cells at 25.9 MBq, iv after 30 mins; format: ADME, organism-based; settings: in vivo, 0.5 h; method in brief: as §1
Stomach = assay: Biodistribution in stomach of C.B.-17/Icr +/+ Jcl mouse xenografted with human LNCAP and PC3 cells at 25.9 MBq, iv after 1 hr; format: ADME, organism-based; settings: in vivo; method in brief: as §3
Nucleic Acid [8] = assay: Ratio of drug level in human LNCAP cells xenografted in C.B.-17/Icr +/+ Jcl mouse to muscle of C.B.-17/Icr +/+ Jcl mouse xenografted with human LNCAP and PC3 cells at 25.9 MBq, iv after 1 hr; format: ADME, organism-based; settings: in vivo
Method in brief: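 Tumor-to-blood and tumor-to-muscle ratios were calculated from %ID/g values in ¹²⁵I-tracer biodistribution in LNCaP/PC-3 xenografted mice. Tail-vein dosing, n=4 per time point, sacrifice at 2 min, 30 min, 1, 3 or 6 h.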

Lung [9] = assay: Biodistribution in lung of C.B.-17/Icr +/+ Jcl mouse xenografted with human LNCAP and PC3 cells at 25.9 MBq, iv after 1 hr; format: ADME, organism-based; settings: in vivo; method in brief: as §3
PC-3 = assay: Biodistribution in PC3 cells in C.B.-17/Icr +/+ Jcl mouse xenografted with human LNCAP and PC3 cells at 25.9 MBq, iv after 30 mins; format: ADME, organism-based; settings: in vivo, 0.5 h; method in brief: as §2
Liver [10] = assay: Biodistribution in liver of C.B.-17/Icr […] Jcl mouse xenografted with human LNCAP and PC3 cells at 25.9 MBq, iv after 3 hrs; format: ADME, organism-based; settings: in vivo; method in brief: as §2
Serum = assay: Drug degradation in C.B.-17/Icr +/+ Jcl mouse serum after 18 hrs; format: ADME, cell-free
Method in brief: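 Serum came from heart blood of isoflurane-anesthetized male C.B.-17/Icr +/+ mice (20–22 g), centrifuged at 1,500 × g and stored at −80 °C. ¹²⁵I tracer was incubated in serum at 37 °C, then methanol was added. The sample was centrifuged at 5,000 × g, passed through a 0.45 μm filter, and analyzed by radio-HPLC for intact tracer versus degradation peaks.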

Liver [11] = assay: Biodistribution in liver of C.B.-17/Icr […] Jcl mouse xenografted with human LNCAP and PC3 cells at 25.9 MBq, iv after 30 mins; format: ADME, organism-based; settings: in vivo, 0.5 h; method in brief: as §2
Kidney [12] = assay: Biodistribution in kidney of C.B.-17/Icr +/+ Jcl mouse xenografted with human LNCAP and PC3 cells at 25.9 MBq, iv after 30 mins; format: ADME, organism-based; settings: in vivo, 0.5 h; method in brief: as §2
Thyroid gland = assay: Biodistribution in thyroid of C.B.-17/Icr +/+ Jcl mouse xenografted with human LNCAP and PC3 cells at 25.9 MBq, iv after 3 hrs; format: ADME, organism-based; settings: in vivo; method in brief: as §3
[13] = Distribution coefficient, log D of the compound; format: physicochemical; settings: octanol/water
Nucleic Acid [14] = assay: Ratio of drug level in human LNCAP cells to human PC3 cells xenografted in C.B.-17/Icr […] Jcl mouse at 25.9 MBq, iv after 6 hrs; format: ADME, organism-based; settings: in vivo
Lung [15] = assay: Biodistribution in lung of C.B.-17/Icr +/+ Jcl mouse xenografted with human LNCAP and PC3 cells at 25.9 MBq, iv after 3 hrs; format: ADME, organism-based; settings: in vivo; method in brief: as §3
Spleen [16] = assay: Biodistribution in spleen of C.B.-17/Icr +/+ Jcl mouse xenografted with human LNCAP and PC3 cells at 25.9 MBq, iv after 6 hrs; format: ADME, organism-based; settings: in vivo; method in brief: as §3
[17] = target: Glutamate carboxypeptidase 2 (Homo sapiens, UniProt Q04609); assay: Binding affinity to PSMA in human LNCaP cells after 1 hr by gamma counting; format: cell-based
Sequence of Glutamate carboxypeptidase 2 (Q04609 whole entry): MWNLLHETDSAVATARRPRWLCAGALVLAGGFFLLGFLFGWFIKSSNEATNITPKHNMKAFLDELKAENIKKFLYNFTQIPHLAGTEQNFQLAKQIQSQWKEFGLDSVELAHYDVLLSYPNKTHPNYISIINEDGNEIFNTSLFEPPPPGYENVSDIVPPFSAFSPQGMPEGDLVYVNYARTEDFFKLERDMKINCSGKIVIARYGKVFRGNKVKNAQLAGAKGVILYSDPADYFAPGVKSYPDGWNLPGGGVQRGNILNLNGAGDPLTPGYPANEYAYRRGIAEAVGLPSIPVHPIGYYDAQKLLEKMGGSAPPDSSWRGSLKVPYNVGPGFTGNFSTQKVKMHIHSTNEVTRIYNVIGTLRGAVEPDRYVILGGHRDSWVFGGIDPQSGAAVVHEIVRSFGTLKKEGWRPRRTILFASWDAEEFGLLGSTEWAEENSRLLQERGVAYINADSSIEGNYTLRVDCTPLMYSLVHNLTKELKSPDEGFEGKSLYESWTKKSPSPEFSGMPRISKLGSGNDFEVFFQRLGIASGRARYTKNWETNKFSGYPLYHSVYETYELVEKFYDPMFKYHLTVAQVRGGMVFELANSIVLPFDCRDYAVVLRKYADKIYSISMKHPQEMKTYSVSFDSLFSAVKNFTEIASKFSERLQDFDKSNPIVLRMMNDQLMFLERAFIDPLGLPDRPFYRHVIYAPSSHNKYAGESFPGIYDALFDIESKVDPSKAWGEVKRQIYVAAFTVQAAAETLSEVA
Method in brief: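 LNCaP cells plated at 4 × 10⁵ cells/well and grown 48 h (37 °C/5% CO₂), then washed with RPMI 1640 containing 0.5% BSA. Saturation binding used ¹²⁵I-labelled ligand (specific activity 81.4 kBq/nmol), 1 h at 37 °C; nonspecific binding measured with 100 µM non-radioactive iodinated compound. Cells washed, lysed in 0.2 N NaOH, gamma-counted; Kd from Scatchard plots.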

O=C(O)CC[C@H](NC(=O)N[C@@H](CSC1CC(=O)N(CCCC[C@H](NC(=O)CNC(=O)c2cccc([125I])c2)C(=O)O)C1=O)C(=O)O)C(=O)O (stereo partly drawn)
Kp at 3 h [1]: 0.4 | Drug uptake (Heart): 2.1 % ID/g | Drug uptake (Muscle tissue [2]): 0.2 % ID/g | Drug uptake (Spleen [3]): 43.3 % ID/g | Drug uptake (Kidney [4]): Not Active | Kp at 1 h [5]: 0.7 | Drug uptake (Blood): 0.5 % ID/g | Drug uptake (Muscle tissue [6]): 0.6 % ID/g | Ratio (Nucleic Acid [7]): 1.6 | Drug uptake (Stomach): 1 %ID | Ratio (Nucleic Acid [8]): 15.5 | Drug uptake (Lung [9]): 2.5 % ID/g | Drug uptake (PC-3): 0.9 % ID/g | Drug uptake (Liver [10]): 9 % ID/g | Stability (Serum): Unstable | Drug uptake (Liver [11]): 13.7 % ID/g | Drug uptake (Kidney [12]): 88.8 % ID/g | Drug uptake (Thyroid gland): 0.01 %ID | logD [13]: -1.97 | Ratio (Nucleic Acid [14]): 36.8 | Drug uptake (Lung [15]): 1.2 % ID/g | Drug uptake (Spleen [16]): 9.7 % ID/g | Kd [17]: 7.8 nM
